For 4 compounds, Activity results are on record in ChEMBL document CHEMBL1149905, “A mutual prodrug ester of GABA and perphenazine exhibits antischizophrenic efficacy with diminished extrapyramidal effects” (J Med Chem, 2008).

The source made the active and inactive calls.

The subject of data set [1] is Rattus norvegicus. As to the kind of experiment: Increase in prolactin level in Wistar rat plasma at 7.5 mg/kg, ip after 1 hr relative to control. It counts as functional, organism-based. The arrangement: dose 7.5 mg/kg. In a few lines:
(§1)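 Male Wistar rats (150–230 g), four per group, dosed ip in 1% lactic acid vehicle. Blood taken from the orbital vein under light ether anesthesia before dosing and 1 and 2 h after. EDTA plasma was separated at 1600g for 20 min and frozen at -78 °C. Prolactin was measured by double-antibody rat prolactin RIA, compared with vehicle and time 0 (t test).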

Data set [2] deals with Rattus norvegicus. As to the kind of experiment: Increase in prolactin level in Wistar rat plasma at 7.5 mg/kg, ip after 2 hrs relative to control. It is filed as functional, organism-based. The arrangement: dose 7.5 mg/kg. In a few lines:
as §1

Data set [3] concerns Rattus norvegicus. In words: Toxicity assessed as induction of cataleptic extrapyramidal symptoms in Wistar rat at 7.5 mg/kg, ip after 7 hrs by wall descending test. It is filed as organism-based. The arrangement: dose 7.5 mg/kg, route intraperitoneal. Particulars: in vivo. In a few lines: (§2)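 Rats (six/group) were injected ip with 5 mg/kg or 7.5 mg/kg of the parent drugs, or equimolar esters, in 1% lactic acid. Wall descending test: the time for a rat hanging on the cage wall to move its hind legs to the floor was recorded, with a 120 s maximum. Rats were tested every 30 min up to 420 min post-dose.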

Data set [4] relates to Rattus norvegicus. As to the kind of experiment: Increase in prolactin level in Wistar rat plasma at 5 mg/kg, ip after 1 hr relative to control. It is filed as functional, organism-based. The arrangement: dose 5 mg/kg. In outline:
(§3)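 Male Wistar rats (150–230 g; four/group) received drug ip in 1% lactic acid, with a vehicle control group. Orbital-vein blood was taken under light ether anesthesia before dosing and at 1 and 2 h, collected into EDTA on ice. Plasma was spun at 1600g for 20 min and frozen at -78 °C. Prolactin was measured by double-antibody rat prolactin RIA. Comparison was by t test against control and time 0.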

Data set [5] relates to Rattus norvegicus. In words: Increase in prolactin level in Wistar rat plasma at 5 mg/kg, ip after 2 hrs relative to control. The arrangement: dose 5 mg/kg. It counts as functional, organism-based. In outline: as §3
The subject of data set [6] is Rattus norvegicus. In words: Toxicity assessed as induction of cataleptic extrapyramidal symptoms in Wistar rat at 5 mg/kg, ip after 2 hrs by wall descending test. It is filed as organism-based. Particulars: in vivo. Set-up: dose 5 mg/kg, route intraperitoneal. In a few lines:
as §2

In data set [7] the test system is Rattus norvegicus. In words: Increase in prolactin level in Wistar rat plasma at 5 to 20 mg/kg, po after 90 to 180 mins relative to control. It counts as functional, organism-based. In outline: (§4)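 Five groups of male Wistar rats (4/group) were gavaged with 1% lactic acid vehicle, 5, 10 or 20 mg/kg, or equimolar 7, 14 or 28 mg/kg of the ester salt. Orbital-vein plasma was sampled under light ether at 0, 90 and 180 min and prolactin assayed by double-antibody RIA. Comparison was by t test against control and time 0.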

The subject of data set [8] is Rattus norvegicus. In words: Increase in prolactin level in Wistar rat plasma at 7 to 28 mg/kg, po after 90 to 180 mins relative to control. It is filed as functional, organism-based. In a few lines: as §4
Data set [9] has as its system Rattus norvegicus. As to the kind of experiment: Decrease in sedation in Wistar rat at 5 to 20 mg/kg, po. It counts as functional, organism-based. In a few lines: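 Male Wistar rats (150–230 g) were dosed by gavage. During catalepsy testing, sedation/alertness was recorded double-blind. The ip study used this scale: 0 active mobile; * calm and mobile; ** calm and immobile; *** ataxic and non-alert.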

In data set [10] the test system is Rattus norvegicus. As to the kind of experiment: Reduction of cataleptic behavior in Wistar rat at 5 to 20 mg/kg, po by bar test. It is filed as functional, organism-based. In a few lines:
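Rats were gavaged with 5, 10 or 20 mg/kg or equimolar doses, and catalepsy was scored 4 h post-dose; a time course was run at 5 and 10 mg/kg. Bar test: forelimbs rested on a 5.5 cm bar, and the time to descend to the surface was recorded. Rats were tested individually, hourly, with a 120 s cutoff.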

The test system of data set [11] is Rattus norvegicus. In words: Reduction of D-amphetamine-induced hyperactivity in Wistar rat assessed as reduction of wall-climbing at 2.5 mg/kg, po. Set-up: dose 2.5 mg/kg. It is filed as functional, organism-based. In outline: (§5)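 Male Wistar rats (six/group) were dosed po with 1% lactic acid vehicle (two groups), 2.5 mg/kg or equimolar test agent, or GABA at 1 mg/kg. After 90 min, all groups except one vehicle group received D-amphetamine (2.0 mg/kg ip). Rats were placed singly in barrels, and after 30 min head movements and wall-climbing attempts over 120 s were counted double-blind.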

For data set [12], the system named is Rattus norvegicus. In words: Reduction of D-amphetamine-induced hyperactivity in Wistar rat assessed as reduction of head movements at 2.5 mg/kg, po. It is filed as functional, organism-based. Set-up: dose 2.5 mg/kg. In a few lines: as §5
Data set [13] deals with Rattus norvegicus. As to the kind of experiment: Toxicity assessed as induction of cataleptic extrapyramidal symptoms in Wistar rat at 7.5 mg/kg, ip after 2 hrs by wall descending test. It counts as organism-based. Set-up: dose 7.5 mg/kg, route intraperitoneal. Particulars: in vivo. In a few lines: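 Male Wistar rats (150–230 g), six per group, dosed ip in 1% lactic acid. Wall descending test: time for a rat hanging on the cage wall to move its hind legs and reach the floor, capped at 120 s. Rats were tested individually, every 30 min up to 420 min. Sedation was scored double-blind at the same time points.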

Data set [14] deals with Rattus norvegicus. As to the kind of experiment: Inhibition of D-amphetamine-induced hyperactivity in Wistar rat at 2.5 mg/kg, po. The arrangement: dose 2.5 mg/kg. It counts as functional, organism-based. In outline:
as §5

Data set [15] concerns Rattus norvegicus. In words: Toxicity assessed as induction of cataleptic extrapyramidal symptoms in orally dosed Wistar rat by bar test. Particulars: in vivo, po.

Regarding `Cl.NCCCC(=O)OCCN1CCN(CCCN2c3ccccc3Sc3ccc(C(F)(F)F)cc32)CC1`, the outcome with Rattus norvegicus [1] and in the data set on Rattus norvegicus [2] was Active. Further, the Activity result in the data set with Rattus norvegicus [3] was “Non-toxic”.

For the compound `Cl.NCCCC(=O)OCCN1CCN(CCCN2c3ccccc3Sc3ccc(Cl)cc32)CC1` [BL-1020], the result with Rattus norvegicus [4], in the data set on Rattus norvegicus [5], with Rattus norvegicus [7], with Rattus norvegicus [8], with Rattus norvegicus [9] and in the data set on Rattus norvegicus [10] was Active. Moreover, the result with Rattus norvegicus [11] and with Rattus norvegicus [12] was Active. Also, the Activity entry in the data set with Rattus norvegicus [6] is listed as “Non-toxic”.

`OCCN1CCN(CCCN2c3ccccc3Sc3ccc(C(F)(F)F)cc32)CC1` [FLUPHENAZINE]: the outcome in the data set on Rattus norvegicus [1] and in the data set on Rattus norvegicus [2] was Active. Also, the Activity entry with Rattus norvegicus [13] is on record as “Toxic”.

`OCCN1CCN(CCCN2c3ccccc3Sc3ccc(Cl)cc32)CC1` [PERPHENAZINE]: the result in the data set with Rattus norvegicus [4], with Rattus norvegicus [5] and in the data set with Rattus norvegicus [14] was Active. The figures for the Activity entry in the data set on Rattus norvegicus [6] and with Rattus norvegicus [15] were “Toxic” and “Dose-dependent effect”, respectively.
